In brackets after ≈: the same amount, converted by molar mass. Activity calls are given as the source filed them. The rule behind the calls is not given here.
Experiments:
FaDu = assay: Cytotoxicity against human FADU cells assessed as reduction in cell viability after 72 hrs by MTT assay; type: functional; conditions: read-out: LC50 (the source's name)
MES-SA/Dx5 = assay: Cytotoxicity against multidrug resistant human MES-SA/Dx5 cells assessed as reduction in cell viability after 72 hrs by MTT assay; type: functional, cell-based
Method in brief: (§1)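 Cells plated at an appropriate density and left 24 h to attach, then dosed in triplicate with compound diluted from 10 mM DMSO stocks into full growth medium (added at 2× final concentration). After 72 h, cells PBS-washed and given MTT (0.5 mg/mL in PBS) for 45−60 min. Formazan dissolved in 0.1 M HCl/2-propanol, A570 read (650 nm reference). Viability normalised to DMSO control; LC50 by nonlinear regression.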

[1] = Metabolic stability in CD-1 mouse liver microsomes assessed as half life at 1 uM preincubated for 5 mins before addition of NADPH by LC-MS/MS method; type: ADME
Tubulin [2] = target: T1, Tubulin (Sus scrofa, UniProt P02554+P02550); assay: Displacement of [3H]-colchicine from biotinylated porcine tubulin after 2 hrs by competitive binding assay; type: protein assay
Method in brief: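 Biotinylated porcine tubulin (750 ng/well) with 0.1 μM [3H]-colchicine and test compound in G-PEM with 1 mM GTP, 3% DMSO, duplicate wells, 2 h at 37 °C. Streptavidin SPA beads then added for 45 min at 37 °C. Nonspecific binding taken with 1000-fold unlabeled excess. IC50 from seven-point semilog curves, four-parameter fit.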

Tubulin [3] = target: T1, Tubulin; assay: Inhibition of porcine brain tubulin polymerization assessed as reduction in GTP-induced microtubule assembly after 60 mins by OD340 method
[4] = Solubility in 2% DMSO containing 50 mM potassium phosphate buffer solution at pH 7.4 by dynamic light scattering method; conditions: 50 mM potassium phosphate buffer with 2% DMSO
Tubulin (Sus scrofa) [5] = target: T2, Tubulin (Sus scrofa) (UniProt P02554+P02550); assay: Displacement of [3H]-paclitaxel from biotinylated porcine tubulin after 25 mins by competitive binding assay; type: protein assay
Method in brief: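 Biotinylated porcine tubulin precoupled to SPA beads for 30 min at 4 °C, then 0.05 μM [3H]-paclitaxel and test compound added in G-PEM with 1 mM GTP, 3% DMSO, duplicate wells, 25 min at rt. Nonspecific binding taken with 1000-fold unlabeled excess. IC50 from seven-point semilog curves, four-parameter fit.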

Tubulin (Sus scrofa) [6] = target: T2, Tubulin (Sus scrofa); assay: Displacement of [3H]-vinblastine from biotinylated porcine tubulin after 15 mins by competitive binding assay; type: protein assay
Method in brief: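 Biotinylated porcine tubulin, 0.2 μM [3H]-vinblastine, SPA beads and test compound combined together in G-PEM with 1 mM GTP, 3% DMSO, duplicate wells, 15 min at rt before counting. Nonspecific binding taken with 1000-fold unlabeled excess. IC50 from seven-point semilog curves, four-parameter fit.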

[7] = Solubility in 2% DMSO containing 50 mM potassium phosphate buffer solution pH 7.4 at 10 uM by dynamic light scattering method; conditions: pH 7.4, 10 µM
SCC-4 = assay: Cytotoxicity against human SCC4 cells assessed as reduction in cell viability after 72 hrs by MTT assay; type: functional, cell-based; method in brief: as §1
SK-MEL-28 = assay: Cytotoxicity against human SK-MEL-28 cells assessed as reduction in cell viability after 72 hrs by MTT assay; type: functional, cell-based; method in brief: as §1
SH-SY5Y = assay: Cytotoxicity against human SH-SY5Y cells assessed as reduction in cell viability after 72 hrs by MTT assay; type: functional, cell-based; method in brief: as §1
MES-SA = assay: Cytotoxicity against human MES-SA cells assessed as reduction in cell viability after 72 hrs by MTT assay; type: functional, cell-based; method in brief: as §1

Structure (SMILES) | CC50 (FaDu) [nM] | other results
COc1ccc(NC(=O)C(=O)c2cn(CC(C)C)c3ccccc23)cn1 | 317 | –
COc1ccc2c(C(=O)C(=O)Nc3ccc(OC)nc3)cn(C(C)C)c2c1 | > 10000 | –
COc1cc2c(c(OC)c1OC)-c1ccc(OC)c(=O)cc1[C@@H](NC(C)=O)CC2 | – | Activity (MES-SA/Dx5): inactive
COc1cc(NC(=O)C(=O)c2cn(C(C)C)c3ccccc23)ccn1 | 1750 | –
COCCc1cc(C(=O)C(=O)Nc2ccc(OC)nc2)c2ccccn12 | 36 | half-life at 1 µM [1]: 6 min
COc1ccc(NC(=O)C(=O)c2cn(C(C)C)c3ccc(Cl)cc23)cc1 | > 10000 | –
COCCn1cc(C(=O)C(=O)Nc2ccc(OC)nc2)c2cc(Cl)ccc21 | > 10000 | –
COCC(C)(C)n1cc(C(=O)C(=O)Nc2ccc(OC)nc2)c2ccccc21 | 137 | IC50 (Tubulin [2]): 2500 nM; IC50 (Tubulin [3]): 7800 nM; solubility kinetic [4]: 10 µM (≈ 3.81 µg/mL); Activity (Tubulin (Sus scrofa) [5]): inactive; Activity (Tubulin (Sus scrofa) [6]): Active; solubility [7]: soluble; half-life at 1 µM [1]: 16 min; Activity (MES-SA/Dx5): Active; Activity (SCC-4): Active; Activity (SK-MEL-28): Active; Activity (SH-SY5Y): Active; Activity (MES-SA): Active
COCCn1cc(C(=O)C(=O)Nc2ccc(OC)cc2)c2ccccc21 | 59 | –
COCCn1cc(C(=O)C(=O)Nc2ccc(OC(C)(C)C)nc2)c2ccccc21 | 858 | –
COc1ccc(NC(=O)C(=O)c2cn(C(C)C)c3ncccc23)cn1 | 126 | Activity (Tubulin (Sus scrofa) [5]): inactive; Activity (Tubulin (Sus scrofa) [6]): inactive
COc1nc(NC(=O)C(=O)c2cn(C(C)C)c3ccccc23)ns1 | > 10000 | –
COc1ccc(NC(=O)C(=O)c2cn(C(C)C)c3c(Cl)cccc23)cn1 | 10200 | –
COC(=O)CCn1cc(C(=O)C(=O)Nc2ccc(OC)nc2)c2ccccc21 | 168 | –
COCCn1cc(C(=O)C(=O)Nc2ccc(OC)nc2)c2cccnc21 | 27 | IC50 (Tubulin [2]): 940 nM; IC50 (Tubulin [3]): 2600 nM; Activity (Tubulin (Sus scrofa) [5]): inactive; Activity (Tubulin (Sus scrofa) [6]): inactive; Activity (MES-SA/Dx5): Active; Activity (SCC-4): Active; Activity (SK-MEL-28): Active; Activity (SH-SY5Y): Active; Activity (MES-SA): Active
CCOC(=O)COc1ccc(NC(=O)C(=O)c2cn(CCOC)c3ccccc23)cn1 | > 10000 | –
COCCn1cc(C(=O)C(=O)Nc2ccnc(OC)c2)c2ccccc21 | 235 | –
CCc1cc(C(=O)C(=O)Nc2ccc(OC)nc2)c2ccccn12 | 110 | –
COCCc1cc(C(=O)C(=O)Nc2ccc(OC(F)(F)F)cc2)c2ccccn12 | 758 | –
COCCn1cc(C(=O)C(=O)Nc2ccc(OC(F)(F)F)cc2)c2ccccc21 | 487 | Activity (Tubulin (Sus scrofa) [5]): inactive; Activity (Tubulin (Sus scrofa) [6]): Active

Structure (SMILES) | CC50 (FaDu) [nM] | other results
COc1ccc(NC(=O)C(=O)c2cn(C(C)C)c3ccc(Cl)cc23)cn1 | > 10000 | –
COCCn1cc(C(=O)C(=O)Nc2ccc(OC)nc2)c2cc(OC)ccc21 | > 10000 | –
CCC(C)n1cc(C(=O)C(=O)Nc2ccc(OC)nc2)c2ccccc21 (stereo not given) | 68 | –
COc1ccc(NC(=O)C(=O)c2cn(CC(C)(C)OC)c3ccccc23)cn1 | > 10000 | –
CC[C@]1(O)C[C@@H]2CN(CCc3c([nH]c4ccccc34)[C@@](C(=O)OC)(c3cc4c(cc3OC)N(C)[C@H]3[C@@](O)(C(=O)OC)[C@H](OC(C)=O)[C@]5(CC)C=CCN6CC[C@]43[C@@H]65)C2)C1 | – | Activity (MES-SA/Dx5): inactive
COc1ccc(NC(=O)C(=O)c2cn(C(C)C)c3c(OC)cccc23)cn1 | > 10000 | –
COc1ccc(NC(=O)C(=O)c2cn(CCOC(C)C)c3ccccc23)cn1 | 211 | half-life at 1 µM [1]: 23 min
CCOc1ccc(NC(=O)C(=O)c2cn(C(C)C)c3ccccc23)cn1 | 175 | –
COc1ccc(NC(=O)C(=O)c2cn(C3CCCC3)c3ccccc23)cn1 | 370 | –
COc1ccc(NC(=O)C(=O)c2cn(C(C)C)c3cccnc23)cn1 | > 10000 | –
COc1ccc(NC(=O)C(=O)c2cn(C(C)C)c3cc(Cl)ccc23)cn1 | 1770 | –
COc1ccc(NC(=O)C(=O)c2cn(C(C)C)c3cccc(OC)c23)cn1 | 7780 | –
COCCn1cc(C(=O)C(=O)Nc2cnc(OC)nc2)c2ccccc21 | 55 | –
COc1ccc(NC(=O)C(=O)c2cn(C(C)(C)COCC(=O)O)c3ccccc23)cn1 | > 10000 | solubility kinetic [4]: > 200 µM
COc1ccc(NC(=O)C(=O)c2cn(C(C)C)c3cccc(Cl)c23)cn1 | 2130 | –
COCCn1cc(C(=O)C(=O)Nc2ccncc2)c2ccccc21 | > 10000 | –
CC(C)n1cc(C(=O)C(=O)Nc2cccnc2)c2ccccc21 | > 10000 | –
CC(C)n1cc(C(=O)C(=O)Nc2ccncc2)c2ccccc21 | > 10000 | –
COc1nsc(NC(=O)C(=O)c2cn(C(C)C)c3ccccc23)n1 | 10400 | –
COCCn1cc(C(=O)C(=O)Nc2ccc(OCC(=O)O)nc2)c2ccccc21 | > 10000 | solubility kinetic [4]: > 200 µM

Structure (SMILES) | CC50 (FaDu) [nM] | other results
COCCn1cc(C(=O)C(=O)Nc2ccc(OC)nc2)c2ccccc21 | 17 | half-life at 1 µM [1]: 11 min; Activity (MES-SA/Dx5): Active; Activity (SCC-4): Active; Activity (SK-MEL-28): Active; Activity (SH-SY5Y): Active; Activity (MES-SA): Active
CC(C)Oc1ccc(NC(=O)C(=O)c2cn(C(C)C)c3ccccc23)cn1 | 408 | half-life at 1 µM [1]: 66 min
COc1ccc(NC(=O)C(=O)c2cc(C(C)C)n3ccccc23)cn1 | 160 | solubility kinetic [4]: 10 µM (≈ 3.37 µg/mL); Activity (Tubulin (Sus scrofa) [5]): inactive; Activity (Tubulin (Sus scrofa) [6]): inactive; solubility [7]: soluble; half-life at 1 µM [1]: < 5 min
COc1ccc(NC(=O)C(=O)c2cn(CCC(=O)O)c3ccccc23)cn1 | > 10000 | solubility kinetic [4]: > 200 µM
COc1ccc(NC(=O)C(=O)c2cn(C(C)C)c3cnccc23)cn1 | > 10000 | –
COc1ccc2c(c1)c(C(=O)C(=O)Nc1ccc(OC)nc1)cn2C(C)C | > 10000 | –
COc1ccc(NC(=O)C(=O)c2cn(CC3CCO3)c3ccccc23)cn1 (stereo not given) | 686 | –
CC(C)n1cc(C(=O)C(=O)Nc2ccc(C(F)(F)F)nc2)c2ccccc21 | > 10000 | –
COc1ccc(NC(=O)C(=O)c2cn(C(C)C)c3ccccc23)cc1 | 181 | –
CC(=O)O[C@H]1C(=O)[C@@]2(C)[C@H]([C@H](OC(=O)c3ccccc3)[C@]3(O)C[C@H](OC(=O)[C@H](O)[C@@H](NC(=O)c4ccccc4)c4ccccc4)C(C)=C1C3(C)C)[C@]1(OC(C)=O)CO[C@@H]1C[C@@H]2O | – | Activity (MES-SA/Dx5): inactive
CCn1cc(C(=O)C(=O)Nc2ccc(OC)nc2)c2ccccc21 | 219 | solubility kinetic [4]: 10 µM (≈ 3.23 µg/mL); Activity (Tubulin (Sus scrofa) [5]): inactive; Activity (Tubulin (Sus scrofa) [6]): Active; solubility [7]: soluble
COc1ccc(NC(=O)C(=O)c2cn(C(C)C)c3ccccc23)nn1 | 2270 | –
CCn1cc(C(=O)C(=O)Nc2ccncc2)c2ccccc21 | > 10000 | –
COCCn1cc(C(=O)C(=O)Nc2ccc(C(F)(F)F)nc2)c2ccccc21 | > 10000 | –
CCn1cc(C(=O)C(=O)Nc2ccnc(OC)c2)c2ccccc21 | 4180 | –
COc1ccc(NC(=O)C(=O)c2cn(C(C)C)c3ccccc23)cc1OC | > 10000 | –
COc1ccc(NC(=O)C(=O)c2cn(C(C)C)c3ccncc23)cn1 | > 10000 | –
CC(C)n1cc(C(=O)C(=O)Nc2ccc(OC(F)(F)F)cc2)c2ccccc21 | 8930 | –
CCCCn1cc(C(=O)C(=O)Nc2ccc(OC)nc2)c2ccccc21 | 18 | –

— ChEMBL document CHEMBL3745658, “An Orally Bioavailable, Indole-3-glyoxylamide Based Series of Tubulin Polymerization Inhibitors Showing Tumor Growth Inhibition in a Mouse Xenograft Model of Head and Neck Cancer” (J Med Chem, 2015)
